Active and inactive are the calls of the source. The calls are words filed in the database; no cut-off is given here.
Columns and labels:
LS174T [1] = experiment: Inhibition of Wnt/beta-catenin in human LS174T cells assessed as reduction in Axin-2 protein level at 10 uM by Western blotting; type: cell-based
LS174T [2] = experiment: Inhibition of Wnt/beta-catenin in human LS174T cells assessed as effect on […] at 10 uM by Western blotting; type: cell-based
LS174T [3] = experiment: Inhibition of Wnt/beta-catenin in human LS174T cells assessed as reduction in c-Myc protein level at 10 uM by Western blotting; type: cell-based
[4] = Drug uptake in human LS 174T cells assessed as accumulation in nucleus after 2 hrs by confocal microscopy; type: ADME, cell-based; details: ls174t
In short: (§1)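 LS174 cells on cover glass exposed to 10 μM fluorescent compound for 2h, 6h, 12h or 24h, then fixed in 4% paraformaldehyde 20 min at room temperature, PBS-washed, mounted and imaged by confocal microscopy under 405nm excitation.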

[5] = Drug uptake in human LS 174T cells assessed as accumulation in cytoplasm after 2 hrs by confocal microscopy; type: ADME, cell-based; details: ls174t; in short: as §1
[6] = Drug uptake in human LS 174T cells assessed as accumulation in nucleus after 12 hrs by confocal microscopy; type: ADME, cell-based; details: ls174t; in short: as §1
LS174T [7] = experiment: Inhibition of Wnt/beta-catenin in human LS174T cells assessed as reduction in c-Myc protein level at 100 uM by Western blotting; type: cell-based
LS174T [8] = experiment: Inhibition of Wnt/beta-catenin in human LS174T cells assessed as reduction in Cyclin D1 protein level at 100 uM by Western blotting; type: cell-based

Row | Drug uptake [4] | Drug uptake [5] | Drug uptake [6] | Compound | inhibition (LS174T [1]) | inhibition (LS174T [2]) | inhibition (LS174T [3]) | inhibition (LS174T [7]) | inhibition (LS174T [8])
1 |  |  |  | CN(C)c1ccc(/C=C/c2cccc(F)c2)cc1 | Active | inactive | Active |  | 
2 | Active | Active | Not Active | CCN(CC)c1ccc(/C=C/c2c(F)cccc2F)cc1 | Active | inactive | Active |  | 
3 |  |  |  | CN(C)c1ccc(/C=C/c2cc(F)ccc2F)cc1 | Active | inactive | Active |  | 
4 |  |  |  | CN(C)c1ccc(CCc2c(F)cccc2F)cc1 | inactive |  | inactive |  | 
5 |  |  |  | CN(C)c1ccc(/C=C/c2c(F)ccc(F)c2F)cc1 | Active | inactive | Active |  | 
6 |  |  |  | CCN(CC)c1ccc(/C=C/c2ccccc2F)cc1 | Active | inactive | Active |  | 
7 |  |  |  | CN(C)c1ccccc1/C=C/c1c(F)cccc1F | inactive | inactive | inactive |  | 
8 |  |  |  | Oc1ccc(/C=C\c2cc(O)cc(O)c2)cc1 |  |  |  | inactive | inactive
9 |  |  |  | CN(C)c1ccc(/C=C/c2c(F)cc(F)cc2F)cc1 | Active | inactive | Active |  | 
